pIC50: −log10 of the molar value.
Assays:
Assay type in all cases: functional, cell-based; call rule not given here
MCF7 = test: Cytotoxicity against estrogen receptor-positive human MCF7 cells by MTT assay; conditions: for pIC50: Homo sapiens, MCF7, read-out: IC50
Outline: (§1)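 MTT read-out after 72 h continuous exposure of human breast cancer cells to compound. Each assay run in duplicate; IC50 taken from three independent experiments and reported as mean SEM. Chlorambucil served as positive control.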

MDA-MB-231 = test: Cytotoxicity against estrogen receptor-negative human MDA-MB-231 cells by MTT assay; conditions: for IC50: mda-mb-231; for pIC50: Homo sapiens, MDA-MB-231, read-out: IC50; outline: as §1
MDA-MB-468 = test: Cytotoxicity against estrogen receptor-negative human MDA-MB-468 cells by MTT assay; conditions: for IC50: mda-mb-468; for pIC50: Homo sapiens, MDA-MB-468, read-out: IC50; outline: as §1
[1] = Cytotoxicity against estrogen receptor-negative human MDA-MB-436 cells by MTT assay; conditions: for IC50: mda-mb-436; for pIC50: Homo sapiens, MDA-MB-436, read-out: IC50; outline: as §1

| SMILES | pIC50 (MCF7) | IC50 (MDA-MB-231) | IC50 (MDA-MB-468) | IC50 [1] | IC50 (MCF7; mcf7) | pIC50 (MDA-MB-231) | pIC50 (MDA-MB-468) | pIC50 [1] |
| --- | --- | --- | --- | --- | --- | --- | --- | --- |
| COC(=O)[C@H](Cc1ccc(O)cc1)NC(=O)CCCCCCCCCCNC(=O)CCCc1ccc(N(CCCl)CCCl)cc1 | 4.17 | Not Active | Not Active | Not Active |  |  |  |  |
| O=C(CCCc1ccc(N(CCCl)CCCl)cc1)NCCCCCCCCCCC(=O)N[C@H](CO)Cc1ccc(O)cc1 | 4.71 | Not Active | Not Active | Not Active |  |  |  |  |
| COC(=O)[C@@H](Cc1ccc(O)cc1)NC(=O)CCCCCCCCCCNC(=O)CCCc1ccc(N(CCCl)CCCl)cc1 |  | Not Active |  |  | Not Active |  |  |  |
| O=C(CCCc1ccc(N(CCCl)CCCl)cc1)NCCCCCCCCCCC(=O)N[C@@H](CO)Cc1ccc(O)cc1 | 4.79 | Not Active |  |  |  |  |  |  |
| O=C(CCCc1ccc(N(CCCl)CCCl)cc1)NCCCCCC(=O)N[C@@H](CO)Cc1ccc(O)cc1 | 4.17 |  |  |  |  |  |  |  |
| COC(=O)[C@H](Cc1ccc(O)cc1)NC(=O)CCCc1ccc(N(CCCl)CCCl)cc1 | 4.50 |  |  |  |  | 4.42 | 4.20 | 4.81 |
| O=C(CCCc1ccc(N(CCCl)CCCl)cc1)N[C@H](CO)Cc1ccc(O)cc1 | 4.47 |  |  |  |  | 4.40 | 4.26 | 4.61 |
| COC(=O)[C@H](Cc1ccc(O)cc1)NC(=O)CCCCCNC(=O)CCCc1ccc(N(CCCl)CCCl)cc1 | 4.59 |  |  |  |  | 4.43 | 4.23 | 4.83 |
| O=C(CCCc1ccc(N(CCCl)CCCl)cc1)NCCCCCC(=O)N[C@H](CO)Cc1ccc(O)cc1 | 4.21 |  |  |  |  | 4.26 | 4.11 | 4.54 |
| COC(=O)[C@@H](Cc1ccc(O)cc1)NC(=O)CCCc1ccc(N(CCCl)CCCl)cc1 | 4.30 |  |  |  |  | 4.33 |  |  |
| O=C(CCCc1ccc(N(CCCl)CCCl)cc1)N[C@@H](CO)Cc1ccc(O)cc1 | 4.50 |  |  |  |  | 4.53 |  |  |
| COC(=O)[C@@H](Cc1ccc(O)cc1)NC(=O)CCCCCNC(=O)CCCc1ccc(N(CCCl)CCCl)cc1 | 3.82 |  |  |  |  |  |  |  |
| O=C(O)CCCc1ccc(N(CCCl)CCCl)cc1 [CHLORAMBUCIL] | 3.88 |  |  |  |  | 3.86 | 3.83 | 3.88 |
